These results are taken from PMC12215028 (Scientific Reports, 2025).

The subject of data set [1] is A549 cells. The experiment in a line: Subcutaneous xenograft mouse model. Type of data set: in vivo, BALB/c-nude male mice. The following applies: 30 mg/kg. In outline: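 Male BALB/c nude mice aged 6–7 weeks, under isoflurane, received 5 × 10⁶ A549 cells in 50 µL PBS plus 50 µL Matrigel subcutaneously in the flank. Groups of six received vehicle, test compound or reference compound by oral gavage three times weekly for 27 days. Vehicle was Tween 80:PEG400:ethanol:5% glucose 1:6:3:20, at 100 µL per 25 g mouse. Tumors were caliper-measured three times weekly; endpoint was about 1,500 mm³ or distress.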

The subject of data set [2] is A549, H460, H1299, and HCC827 cell lines. Put plainly: MTT assay, statements over all four lines. The class given is cell-based, human. The following applies: 48 h. In outline:
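H460, H1299 and HCC827 cells were kept in RPMI1640 with 10% FBS at 37 °C and 5% CO₂. A549 cells were plated at 2,500 per well. Cells were exposed to 0–50 µM test compound (final; 3.125–50 µM twofold steps) or DMSO control for 24, 48 and 72 h. MTT was then added for 2 h at 37 °C, formazan was dissolved in DMSO, and OD was read at 570 nm. Data are mean ± standard deviation; IC50 was calculated from viability.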
(Formazan colour is commonly taken as a measure of viable cells.)

Data set [3] has as its system A549 xenograft tumor tissue. Put plainly: H&E staining of xenograft tumor tissue. The conditions noted are these: 30 mg/kg; compared to the vehicle group. Type of data set: in vivo, BALB/c-nude male mice. Summed up:
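A549 cells (5 × 10⁶ in PBS plus Matrigel) were implanted subcutaneously into the flank of male nude mice aged 6–7 weeks. Compound was given by oral gavage three times weekly. Paraffin tumor sections were deparaffinized in xylene and rehydrated through graded ethanol. They were stained with hematoxylin for 30 s, differentiated in acid alcohol (0.3% HCl in 70% ethanol) and stained with eosin for 2 min. Sections were then dehydrated, cleared and mounted, and staining was quantified by image analysis.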

Data set [4] concerns p-EGFR(Y1068). Put plainly: Western blot, NSCLC cell lines. The class given is cell-based, human. The conditions noted are these: A549 and H460 cells; 50 µM. In outline: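 Cells were plated at 150,000 per well and treated with test compound or DMSO for 24 h. They were lysed in RIPA buffer with PMSF, DTT, NaF, Na₃VO₄ and protease inhibitors for 30 min on ice, then spun at 13,000 rpm for 30 min at 4 °C. Protein was quantified by Bradford assay and resolved by SDS-PAGE. Blots were probed with secondary antibodies at 1:5000 for 1 h at RT, detected by chemiluminescence and quantified by densitometry.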

Data set [5] relates to p-EGFR. Put plainly: Immunohistochemistry of xenograft tumor tissue. The class given is in vivo, BALB/c-nude male mice. The following applies: tumor tissues; compared to the vehicle group. Summed up: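 Paraffin sections of subcutaneous A549 flank tumors from nude mice were deparaffinized and rehydrated, and peroxidase was blocked with H₂O₂. Antigen retrieval used 0.01 M citrate (pH 6.0) at boiling for 10 min. Sections were blocked in normal goat serum for 1 h at RT, then incubated with anti-p-EGFR (Y1068) at 1:100 overnight at 4 °C. Detection used a biotinylated secondary (1 h, RT), ABC reagent (30 min) and DAB, with hematoxylin counterstain.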

Regarding `CC(C)=CC(=O)O[C@H]1Cc2cc3ccc(=O)oc3cc2OC1(C)C` [decursin], the “tumor size at the experimental endpoint” value in data set [1] (oral gavage three times per week, 27 days, vs vehicle) was “no statistically significant reduction”. In data set [1] (vs control, throughout the experimental period), the body weight changes entry was “no significant difference”. The cytotoxicity result in data set [2] was “significant cytotoxicity at 50 µM”. For the same molecule, the “tumor cell density (H&E)” value in data set [3] is reported as “did not show a significant difference”. For the same molecule, the “p-EGFR(Y1068) expression levels” value in data set [4] is “failed to inhibit EGFR phosphorylation”. Further, in data set [5], the “p-EGFR-positive cells / expression (IHC)” value was “not significantly reduced”.
